# M1 ag: M1 muscarinic receptor agonism; CHO-M1 cells, Fluo-4 calcium fluorescence, agonist mode; active compounds read high; B-score at 10 µM; 64,000 compounds, 3% hits; AID 626;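 active means fluorescence rise, raw or as B-score row- and column-corrected plate score, outside the 99.7% band of its plate's samples, either direction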
# HePTP inhibitor: human HePTP phosphatase inhibition. P35236. recombinant HePTP phosphatase activity, OD absorbance. inhibition, % at 20 µM. 110,000 compounds, 0.64% hits; in the data active means inhibition above about 50%;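 further: plate controls were vehicle for no effect and reference inhibitor for full effect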
# SF-1 act: activators of human nuclear receptor SF-1 | CHO-K1 Gal4-SF-1 LBD luciferase reporter; % increase over DMSO SF-1-specific signal | activation, % at 10 µM | 65,000 compounds, 1.9% hits | AID 522 | Q13285;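 active means activation above the mean activation of all tested compounds plus 3 SD, cut at about 50% in these data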
#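 Material: CHO-K1 cells with Gal4–hSF-1 LBD chimera plus Gal4-driven luciferase / Input: 4,000 CHO-K1 cells per well / Incubation: compound exposure 20 h at 37 °C / Signal: luminescence read 15 min after SteadyLite luciferase reagent, after room-temperature equilibration / Read-out: percent activation versus DMSO / Benchmarks: DMSO negative control and −SF1 background wells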
# RORA act: RORA (human) activation. P35398. CHO-K1 Gal4-RORA LBD luciferase reporter, luminescence; percent increase over mock-subtracted basal signal. activation, % at 10 µM. 65,000 compounds, 1.5% hits. AID 560;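 active means activation above the mean of all tested compounds plus 3 SD, cut at about 49% in these data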;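 further: 0% = DMSO-treated RORA cells and 100% = added signal equal to DMSO minus mock-transfected cells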
# D1 allo mod: D1 dopamine receptor (human) allosteric modulation. P21728. HEK293 D1, CRE-luciferase, dopamine EC30 potentiation; actives deviate in either direction. B-score at 10 µM. 58,000 compounds, 5.9% hits;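 active means luminescence count or its row- and column-corrected plate score outside the 99.7% band of the plate's sample wells, on either side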
# M1 antag: M1 muscarinic receptor (rat) antagonism; P08482; CHO-M1 cells, Fluo-4 calcium, ACh EC80 antagonist mode; active compounds read low; B-score at 10 µM; 64,000 compounds, 3.4% hits; AID 628;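 active means calcium fluorescence response, raw or row-and-column corrected B-score, differing from the plate sample mean either way at a set confidence level, mostly lower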
# Target sequence (P08482 whole entry, looked up): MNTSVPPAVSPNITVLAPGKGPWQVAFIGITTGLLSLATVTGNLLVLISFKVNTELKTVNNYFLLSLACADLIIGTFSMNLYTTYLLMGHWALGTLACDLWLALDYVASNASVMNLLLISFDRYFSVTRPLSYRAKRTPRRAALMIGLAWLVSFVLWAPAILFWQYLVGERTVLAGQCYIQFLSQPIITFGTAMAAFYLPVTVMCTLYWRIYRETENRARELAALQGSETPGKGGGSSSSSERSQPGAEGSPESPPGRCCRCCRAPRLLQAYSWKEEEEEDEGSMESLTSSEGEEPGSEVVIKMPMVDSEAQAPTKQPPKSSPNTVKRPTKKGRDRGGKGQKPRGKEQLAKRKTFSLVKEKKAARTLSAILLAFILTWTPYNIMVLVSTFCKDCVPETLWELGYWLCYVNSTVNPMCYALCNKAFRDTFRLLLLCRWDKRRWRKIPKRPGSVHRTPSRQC
# Active calls of the source: *; . = not tested or not shown. The list is not random: actives were taken first. Their share in the collection is about 8.2%.
SMILES,M1 ag,HePTP inhibitor,SF-1 act,RORA act,D1 allo mod,M1 antag
Cc1ccc2nc(C(O)C(O)c3nc4ccc(C)cc4[nH]3)[nH]c2c1 (stereo not given),-2.5,6,51*,23,-0.79,0.49
O=C(NC1CCCCC1)C(c1ccccc1)N(Cc1ccco1)C(=O)Cn1cnc2ccccc21 (stereo not given),1.1,3,-8,5,-0.6,-0.55
O=C1C(C=Nc2ccccc2O)=C(O)c2ccccc21,-0.072,-3,-1,10,-5.6*,-1.1
O=C(Nc1nc2c(s1)CCCC2)c1ccc2ncsc2c1,0.0089,-2,38,50*,.,0.076
COc1ccc(OC)c(-c2[nH]nc3c2C(c2ccco2)C(C#N)=C(N)O3)c1 (stereo not given),0.51,0,2,-6,0.59,0.2
CC1(C)CC(=O)C2=C(C1)c1c(ccc3ccccc13)NC2c1ccc(N2CCOCC2)cc1 (stereo not given),.,2,.,.,.,.
COc1ccccc1CNC(=O)c1nnc(Cc2ccc(Cl)cc2)o1,-0.93,-3,28,7,0.39,0.47
O=C(OCCOCCN=C1NS(=O)(=O)c2ccccc21)c1ccncc1,0.083,7,3,-2,0.26,-0.43
c1ccc(Nc2nc(-c3cccnc3)cs2)nc1,-2.7*,10,46,52*,0.84,0.66
CC(NC(=O)Nc1ccc2c(c1)OCO2)C1CCCO1 (stereo not given),-0.92,7,26,-7,-0.6,-0.075
Cc1sc(NC(=O)NC2CCCCC2)nc1-c1ccccc1,.,-4,.,.,.,.
O=C(NC1CC1)c1cc2c(s1)-c1ccccc1OC2,-0.96,6,18,32,-5.8*,-0.5
COc1cc(C(=O)Nc2ccc3c(c2)OCCO3)ccc1OC(F)F,2.2,6,64*,76*,0.1,0.12
COC(=O)C(=O)/C=C(/O)c1ccc(Br)cc1,.,12,.,.,.,.
CSC1=C(C#N)C(c2ccccc2)C=C(c2ccccc2)N1 (stereo not given),.,-11,.,.,.,.
Cc1[nH]c2ccccc2c1-c1nc2ccccc2[nH]1,0.59,-12,14,-14,-2.7*,-0.16
CC(C)c1[nH]nc2c1C1(CCN(Cc3ccccc3)CC1)C(C#N)=C(N)O2,.,12,-7,20,-1.4,.
Fc1ccccc1Cn1nnc2c(NCCc3ccccn3)ncnc21,-0.79,0,-1,10,2.2,-0.83
COc1ccccc1OCc1csc(NC(=O)c2ccco2)n1,0.82,0,67*,21,-0.45,-0.00068
c1csc(-c2csc(-c3cccs3)n2)c1,-0.00053,10,63*,30,0.79,0.26
COc1cccc(C(=O)Nc2ccc(OC)c(OC)c2)c1,.,12,.,.,.,.
O=C1/C(=C/Nc2ccc3c(c2)OCO3)CCc2ccccc21,0.97,3,-74,-72,-6.1*,-0.18
COCCN1C(=O)C(=O)/C(=C(/O)c2ccccc2)C1c1ccc(OC)cc1OC (stereo not given),.,2,.,.,.,.
O=C1c2ccccc2-c2c(NC3CCCCC3)c(=O)[nH]c3cccc1c23,.,9,.,.,.,.
CCOC(=O)CSc1nc2cc(OC)ccc2cc1C#N,-0.021,-4,104*,68*,-0.25,-0.009
SMILES,M1 ag,HePTP inhibitor,SF-1 act,RORA act,D1 allo mod,M1 antag
Cc1ccc(Nc2ncnc3nc[nH]c23)cc1Cl,-0.81,6,43,67*,-3.5*,0.28
Cn1c(SCc2ccc(F)cc2)nnc1-c1cccs1,0.34,-2,51*,38,-0.54,-0.027
O=c1oc2ccccc2n1CCCOc1ccccc1,0.5,5,57*,49*,0.37,0.69
CCOC(=O)C(C)Sc1nc2c(c(=O)[nH]c(=O)n2C)n1Cc1ccc(Cl)cc1 (stereo not given),0.21,-1,-12,-6,4.8,0.056
COC(=O)Nc1ccc(S(=O)(=O)N(C)C)cc1,0.64,7,6,-7,-0.028,0.79
CCCn1c(SCC(=O)Nc2ccc3c(c2)OCO3)nc2c1c(=O)n(C)c(=O)n2C,-0.17,5,10,-22,4.8*,-0.66
CC(C)Sc1nc2c(c(=O)[nH]c(=O)n2C)n1Cc1ccc(Cl)cc1,-0.049,9,2,23,23*,0.63
COC(=O)C1=C(C)NC(=O)CC1c1cc(Br)ccc1F (stereo not given),0,2,14,10,-0.2,-0.37
O=C(Nc1ncc(Cc2ccc(F)cc2)s1)c1ccc(OCc2ccccc2)cc1,.,4,.,.,.,.
COc1ccc2c(c1)CCc1c(C(=O)NC3CCCCC3)noc1-2,.,7,54*,34,-1.9,.
COc1cc([N+](=O)[O-])cc(/C=N/NC(=O)COc2c(Br)cc(Br)cc2Br)c1O,.,79*,.,.,.,.
CC(=O)N1CCC(N(C(=O)Nc2ccc(C)c(C)c2)C2CCCC2)CC1,1.5,9,6,-11,0.5,3*
Nc1ncnc2c1ncn2CCN1CCOCC1,0,8,6,-8,-0.32,0.54
O=C(CSc1ccccn1)c1ccc2c(c1)OCO2,0.17,4,61*,9,-0.89,0.17
Nc1n[nH]c(N)c1N=Nc1ccccc1F,.,103*,.,.,.,.
CCCOc1ccc(/C=N/NS(=O)(=O)c2ccc3ccccc3c2)cc1OC,.,103*,.,.,.,.
COc1ccc(C2C(C(=O)NCc3ccccn3)c3cc(OC)c(OC)cc3C(=O)N2C)cc1 (stereo not given),1.1,7,-1,1,0.29,0.28
CNc1nc(Nc2cccc([N+](=O)[O-])c2)nc(OCC(F)(F)F)n1,.,105*,.,.,.,.
N#Cc1ccc2c(c1)nc1c3cccc4cccc(c(=O)n21)c43,.,65*,.,.,.,.
Cc1ccc(C(C)C)cc1C(=O)CC1(O)C(=O)N(C)c2ccccc21 (stereo not given),0.21,9,-3,1,0.98,-0.69
CCOc1cc(N2CCOCC2)c(OCC)cc1NC(=O)CCS(=O)(=O)c1ccc(Cl)cc1,0.85,14,-6,4,0.0034,0.53
CCc1cccc(NC(=O)Nc2cccs2)c1,1.5,9,32,63*,-0.073,-0.64
CCN(CC)C(=O)CSc1ncnc2c(-c3cccs3)nsc12,0.98,8,68*,12,1.7,0.37
COc1ccc(/C=N/NS(=O)(=O)c2ccc(C)cc2)cc1OCc1ccccc1,.,-10,.,.,.,.
CCCS(=O)(=O)N1CCN(Cc2ccc(OCc3ccccc3)c(OC)c2)CC1,1.3,-6,-3,13,0.43,-0.87
SMILES,M1 ag,HePTP inhibitor,SF-1 act,RORA act,D1 allo mod,M1 antag
C=CCOn1c(=O)c(-c2ccc(OC)cc2)[n+]([O-])c2ccccc21,0.11,3,-15,-12,.,-0.032
CCOC(=O)Nc1ccc2c(c1)nc(CN1CCOCC1)n2C,-0.13,0,1,3,-0.35,0.33
O=C(c1ccccc1)N1CCN(C2CCN(Cc3ccccc3)CC2)CC1,.,6,.,.,.,.
Cc1ccc(NC(=O)N(Cc2ccccc2)C(C)C2CC2)cc1 (stereo not given),.,102*,.,.,.,.
Cc1cccn2c(=O)c3cc(C#N)c(=NC(=O)c4ccccc4)n(Cc4ccco4)c3nc12,19*,7,-2,12,.,-0.72
COc1ccc2noc3c2c1C(=O)c1ccccc1-3,354*,3,7,-8,5*,-12*

# High-throughput results from PubChem BioAssay.
